In ChEMBL document CHEMBL1146543, “New antimycobacterial and antimalarial 8,9-secokaurane diterpenes from Croton kongensis” (J Nat Prod, 2003) one finds IC50 and MIC data, which are given here for three compounds.

Assay [1] has as its system Plasmodium falciparum. Nature of the assay: Antimalarial activity against multidrug-resistant Plasmodium falciparum K1 by [3H]hypoxanthine uptake. It counts as functional, organism-based. In a few lines:
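Parasites kept in continuous in vitro culture (Trager–Jensen method); microculture radioisotope assay with growth read as [3H]-hypoxanthine uptake.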

The test system of assay [2] is KB. Nature of the assay: Cytotoxicity against human KB cells. It counts as functional, cell-based. In a few lines: (§1)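 Colorimetric cytotoxicity assay run on Vero, KB and BC cell lines, with ellipticine as the reference compound. The result is reported as IC50.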
Assay [3] can be described thus: Cytotoxicity against human BC cells. It counts as functional, cell-based. In a few lines:
as §1

For assay [4], the system named is Vero. As to the kind of experiment: Cytotoxicity against african green monkey Vero cells. It counts as cell-based. The following applies: Chlorocebus sabaeus. In a few lines: as §1
The test system of assay [5] is Mycobacterium tuberculosis. Nature of the assay: Antimycobacterial activity against Mycobacterium tuberculosis H37Ra by Microplate Alamar Blue Assay. The format is functional. In a few lines: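 Microplate Alamar Blue assay with MIC as the endpoint; isoniazid and kanamycin sulfate were run as reference drugs.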

The structures appear in SMILES notation. ≈ marks a conversion by molar mass, not a printed value.

In the case of `C[C@@H]1CC[C@H]2[C@@H](C)C(=O)O[C@@H]3O[C@@]4(C)CC[C@@H]1[C@]32OO4` [ARTEMISININ], the IC50 (as a rule, the concentration that inhibits the measured activity by half) in assay [1] worked out at 0.001 µg/mL (≈ 0.00354 µM).

As to `Cc1c2ccncc2c(C)c2c1[nH]c1ccccc12` [ELLIPTECINE], the IC50 in assay [2], in assay [3] and in assay [4] was 0.2 µg/mL (≈ 0.812 µM) in each case.

In the case of `NC[C@H]1O[C@H](O[C@H]2[C@H](O)[C@@H](O[C@H]3O[C@H](CO)[C@@H](O)[C@H](N)[C@H]3O)[C@H](N)C[C@@H]2N)[C@H](O)[C@@H](O)[C@@H]1O.O=S(=O)(O)O` [KANAMYCIN SULFATE], the MIC (usually the lowest concentration found to suppress growth) in assay [5] came out at 2 µg/mL.
